Data on five compounds can be found in ChEMBL document CHEMBL4270668, “Design, Synthesis, Molecular Dynamics Simulation, and Functional Evaluation of a Novel Series of 26RFa Peptide Analogues Containing a Mono- or Polyalkyl Guanidino Arginine Derivative” (J Med Chem, 2018).

Experiment [1] addresses T1, Pyroglutamylated RF-amide peptide receptor (Homo sapiens, UniProt Q96P65).
T1 sequence (Q96P65 whole entry): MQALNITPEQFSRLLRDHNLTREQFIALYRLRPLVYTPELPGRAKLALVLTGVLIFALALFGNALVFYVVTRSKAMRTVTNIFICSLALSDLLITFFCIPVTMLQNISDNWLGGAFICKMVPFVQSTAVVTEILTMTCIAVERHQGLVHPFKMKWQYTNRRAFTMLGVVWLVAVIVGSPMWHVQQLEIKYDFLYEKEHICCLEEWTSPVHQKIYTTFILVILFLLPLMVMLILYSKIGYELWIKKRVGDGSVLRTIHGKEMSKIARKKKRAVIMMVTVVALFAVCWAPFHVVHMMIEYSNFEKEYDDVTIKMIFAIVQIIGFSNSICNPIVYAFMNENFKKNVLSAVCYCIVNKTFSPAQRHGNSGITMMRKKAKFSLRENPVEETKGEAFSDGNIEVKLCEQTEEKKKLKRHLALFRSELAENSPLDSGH
The experiment can be described thus: Agonist activity at human QRFPR expressed in CHO cells co-expressing Galpha16 assessed as increase Ca2+ mobilization after 3 mins by Fluo-4 AM-based scanning fluorometery. Format: functional, cell-based. The procedure, abridged:
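CHO-Gα16 cells stably expressing human QRFPR, seeded at 40,000 cells/well 24 h ahead. Loaded 1 h with 2 µM Fluo-4 AM plus 0.01% pluronic acid, washed, then 30 min in HBSS with 2.5 mM probenecid and 5 mM HEPES. Compounds added at final 10^-11 to 10^-5 M; fluorescence recorded 3 min on a scanning fluorometer. EC50 from sigmoidal variable-slope fits, ≥3 experiments in triplicate.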
A general note: A change in cytosolic calcium serves as a functional read-out for many receptors and channels.

The test system of experiment [2] is Mus musculus. The experiment can be described thus: Induction of insulin-induced hypoglycemia in C57Bl/6J mouse at 500 ug/kg, ip measured up to 90 mins post insulin injection by insulin tolerance test. Format: functional, organism-based. The method in brief:
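Mice fasted 6 h, then given i.p. insulin 0.75 U/kg with 26RFa 500 µg/kg, or phosphate buffer as vehicle. Tail-vein plasma glucose measured by glucometer at 0, 15, 30, 60 and 90 min. n = 8 per group; two-way ANOVA with Tukey post-test.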

The subject of experiment [3] is Mus musculus. Nature of the experiment: Induction of insulin-induced hypoglycemia in C57Bl/6J mouse at 148 ug/kg, ip measured up to 90 mins post insulin injection by insulin tolerance test. It is filed as functional, organism-based. The method in brief: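 Mice fasted 6 h with water available, then given i.p. human insulin 0.75 U/kg together with peptide 148 µg/kg (equimolar to 26RFa) or vehicle. Tail-vein plasma glucose read by glucometer at 0, 15, 30, 60 and 90 min. At least eight animals per group; two-way ANOVA with Tukey post-test.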

Experiment [4] has as its system Mus musculus. Nature of the experiment: Induction of insulin-induced hypoglycemia in C57Bl/6J mouse at 148 ug/kg, ip measured after 90 mins post insulin injection by insulin tolerance test. Format: functional, organism-based. The settings on record: 741 ug/kg, in the assay text read “741 ug/kg” for “148 ug/kg”.
For experiment [5], the target named is T2, Pyroglutamylated RF-amide peptide receptor (Homo sapiens) (UniProt Q96P65).
T2 sequence (whole entry): T1 sequence (Q96P65 whole entry)
The experiment can be described thus: Antagonist activity at human QRFPR expressed in CHO cells co-expressing Galpha16 assessed as inhibition of 26RFa-induced Ca2+ mobilization at 100 uM preincubated for 15 mins followed by agonist addition measured after 3 mins by Fluo-4 AM-based scanning fluorometery relative to 26RFa (20 to 26 residues). Format: functional, cell-based. The method in brief:
(§1)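 CHO-Gα16-hQRFPR cells loaded 1 h with 2 µM Fluo-4 AM, then incubated 15 min with graded compound. A 10^-7 M final 26RFa pulse was given during recording. Background subtracted, baseline normalized to 100%, peak fluorescence taken per concentration. IC50 from sigmoidal variable-slope fits, ≥3 experiments in triplicate. Maximal effect at 10^-4 M expressed as % inhibition of the 26RFa (10^-7 M) response.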

Experiment [6] addresses T1, Pyroglutamylated RF-amide peptide receptor. Nature of the experiment: Antagonist activity at human QRFPR expressed in CHO cells co-expressing Galpha16 assessed as inhibition of 26RFa-induced Ca2+ mobilization preincubated for 15 mins followed by agonist addition measured after 3 mins by Fluo-4 AM-based scanning fluorometery. It is filed as functional, cell-based. The procedure, abridged: as §1

Experiment [7] concerns the target T2, Pyroglutamylated RF-amide peptide receptor (Homo sapiens). The experiment can be described thus: Antagonist activity at human QRFPR expressed in CHO cells co-expressing Galpha16 assessed as inhibition of 26RFa-induced Ca2+ mobilization at 10 uM preincubated for 30 mins followed by agonist addition measured after 3 mins by Fluo-4 AM-based scanning fluorometery. It is filed as functional, cell-based. The method in brief:
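One-dose screen in CHO-Gα16 cells stably expressing human QRFPR, Fluo-4 AM loaded. Cells incubated 30 min with analogue at 10^-5 M, then challenged with 26RFa at 10^-7 M during fluorescence recording. Response normalized to 26RFa alone in HBSS.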

Active and inactive are the calls of the source. The rule behind the calls is not given here. Starred links: 1 amine or outer side, 2 acyl side, 3 side chain; linkers in the order of their positions; H or OH if unused. Non-standard residues stand in square brackets, D forms with d. Residues, ends and D or L forms follow the SMILES beside them. X1 = C/N=C(\NCCC[C@H](N[*:1])C(=O)[*:2])N(C)C; Arg(Me2a) = CN(C)C(=N)NCCC[C@H](N)C(=O)O; X15 = CCNC(=N)NCC[C@H](N[*:1])C(=O)[*:2]; Arg(Me) = CNC(=N)NCCC[C@H](N)C(=O)O

The term EC50 denotes the concentration needed to bring the measured effect to its halfway point. In the case of H-VGTALGSLAEELNGYNRKKGGFSFRF-NH2, the EC50 in experiment [1] was 0.046 µM. In the experiment with Mus musculus [2], the outcome was Active.
In the case of `CNC(=N)NCCC[C@H](NC(=O)[C@H](Cc1ccccc1)NC(=O)[C@H](CO)NC(=O)[C@H](Cc1ccccc1)NC(=O)CNC(=O)CN)C(=O)N[C@@H](Cc1ccccc1)C(N)=O` (H-GGFSF[Arg(Me)]F-NH2), in experiment [1], the EC50 is 0.0664 µM. Besides, the result in the experiment on Mus musculus [3] was inactive. The outcome in the experiment with Mus musculus [4] was Active.
In general, IC50 refers to the concentration that gives 50% inhibition. A word on the inhibition: it is the percentage by which the read-out fell short of the control. On to `C/N=C(\NCCC[C@H](NC(=O)[C@H](Cc1ccccc1)NC(=O)[C@H](CO)NC(=O)[C@H](Cc1ccccc1)NC(=O)CNC(=O)CN)C(=O)N[C@@H](Cc1ccccc1)C(N)=O)N(C)C` (H-GGFSF[X1]F-NH2), for which, in experiment [1], the EC50 is above 100 µM. In addition, in experiment [5], the Imax was found to be 87.5%. The IC50 in experiment [6] stood at 8.25 µM. Also, the inhibition in experiment [7] is 47%.
Take `CN(C)C(=N)NCCC[C@H](NC(=O)[C@H](Cc1ccccc1)NC(=O)[C@H](CO)NC(=O)[C@H](Cc1ccccc1)NC(=O)CNC(=O)CN)C(=O)N[C@@H](Cc1ccccc1)C(N)=O` (H-GGFSF[Arg(Me2a)]F-NH2): the EC50 in experiment [1] is above 100 µM. Further, the Imax in experiment [5] was 80%. In addition, in experiment [6], the IC50 worked out at 6.06 µM.
For `CCNC(=N)NCC[C@H](NC(=O)[C@H](Cc1ccccc1)NC(=O)[C@H](CO)NC(=O)[C@H](Cc1ccccc1)NC(=O)CNC(=O)CN)C(=O)N[C@@H](Cc1ccccc1)C(N)=O` (H-GGFSF[X15]F-NH2), the EC50 in experiment [1] is above 100 µM. Moreover, the IC50 in experiment [6] was above 100 µM.
